Results as given in ChEMBL document CHEMBL1140880, “Arylphthalazines as potent, and orally bioavailable inhibitors of VEGFR-2” (Bioorg Med Chem, 2009).
Converted amounts (≈) assume the structure as drawn.

Tests used:
HUVEC = test: Inhibition of VEGF-stimulated HUVEC cell proliferation treated before 2 hrs of VEGF challenge assessed after 3 days by [3H]thymidine incorporation assay; format: functional; details: Homo sapiens, read-out: ED50 (the source's name)
Procedure, shortened: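 HUVEC seeded at 1 × 10^4 cells/well in EGM and allowed to adhere ≥4 h. Cells then quiesced 72 h in medium lacking EGF, VEGF and FGF with 1% FBS. Compound added for 2 h (0.1% DMSO), then stimulation with VEGF-165 (5 ng/well) for 3 days.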

[1] = target: T1, Vascular endothelial growth factor receptor 2 (Homo sapiens, UniProt P35968); test: Inhibition of VEGFR2 by HTRF method
Target sequence in this assay (P35968 whole entry): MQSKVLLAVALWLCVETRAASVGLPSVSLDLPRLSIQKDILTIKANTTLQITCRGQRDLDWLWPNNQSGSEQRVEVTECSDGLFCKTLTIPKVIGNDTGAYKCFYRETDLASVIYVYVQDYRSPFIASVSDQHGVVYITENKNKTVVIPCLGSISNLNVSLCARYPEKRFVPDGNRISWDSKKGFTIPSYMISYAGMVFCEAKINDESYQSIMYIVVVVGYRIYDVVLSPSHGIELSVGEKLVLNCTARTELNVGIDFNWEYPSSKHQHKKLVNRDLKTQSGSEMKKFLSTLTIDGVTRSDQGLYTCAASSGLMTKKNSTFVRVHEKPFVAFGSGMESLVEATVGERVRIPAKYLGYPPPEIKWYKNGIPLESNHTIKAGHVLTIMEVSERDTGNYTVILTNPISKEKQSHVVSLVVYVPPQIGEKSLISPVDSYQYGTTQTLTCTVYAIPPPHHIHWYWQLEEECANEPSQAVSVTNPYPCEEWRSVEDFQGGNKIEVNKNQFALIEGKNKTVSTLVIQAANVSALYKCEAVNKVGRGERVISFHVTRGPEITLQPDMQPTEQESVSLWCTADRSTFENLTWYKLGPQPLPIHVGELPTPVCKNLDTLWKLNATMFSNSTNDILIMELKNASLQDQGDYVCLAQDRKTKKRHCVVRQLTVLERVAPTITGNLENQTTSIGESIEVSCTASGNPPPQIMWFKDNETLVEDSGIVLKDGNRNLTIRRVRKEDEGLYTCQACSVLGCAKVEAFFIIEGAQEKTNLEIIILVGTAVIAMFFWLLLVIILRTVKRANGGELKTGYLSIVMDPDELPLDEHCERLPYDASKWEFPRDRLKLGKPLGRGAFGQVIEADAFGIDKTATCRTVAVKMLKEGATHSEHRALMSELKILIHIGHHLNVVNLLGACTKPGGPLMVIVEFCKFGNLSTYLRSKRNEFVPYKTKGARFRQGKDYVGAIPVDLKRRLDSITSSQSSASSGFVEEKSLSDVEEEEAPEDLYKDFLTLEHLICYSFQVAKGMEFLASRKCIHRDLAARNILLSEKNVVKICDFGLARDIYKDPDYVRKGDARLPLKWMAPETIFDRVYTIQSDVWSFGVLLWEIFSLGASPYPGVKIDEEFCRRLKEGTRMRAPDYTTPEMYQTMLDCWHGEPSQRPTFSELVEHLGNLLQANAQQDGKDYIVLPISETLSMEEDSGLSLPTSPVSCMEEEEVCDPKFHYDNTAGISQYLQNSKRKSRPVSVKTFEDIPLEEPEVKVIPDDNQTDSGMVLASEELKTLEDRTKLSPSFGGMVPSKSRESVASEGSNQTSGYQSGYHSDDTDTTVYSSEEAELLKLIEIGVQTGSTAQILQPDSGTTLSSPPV

[2] = target: T1, Vascular endothelial growth factor receptor 2; details: HEK293
Target sequence in this assay (P35968 whole entry, looked up): as the sequence (P35968 whole entry) above

[3] = target: Vascular endothelial growth factor receptor 3 (Homo sapiens) (UniProt P35916); test: Inhibition of VEGFR3 at 10 uM
Vascular endothelial growth factor receptor 3 (Homo sapiens), sequence (P35916 whole entry): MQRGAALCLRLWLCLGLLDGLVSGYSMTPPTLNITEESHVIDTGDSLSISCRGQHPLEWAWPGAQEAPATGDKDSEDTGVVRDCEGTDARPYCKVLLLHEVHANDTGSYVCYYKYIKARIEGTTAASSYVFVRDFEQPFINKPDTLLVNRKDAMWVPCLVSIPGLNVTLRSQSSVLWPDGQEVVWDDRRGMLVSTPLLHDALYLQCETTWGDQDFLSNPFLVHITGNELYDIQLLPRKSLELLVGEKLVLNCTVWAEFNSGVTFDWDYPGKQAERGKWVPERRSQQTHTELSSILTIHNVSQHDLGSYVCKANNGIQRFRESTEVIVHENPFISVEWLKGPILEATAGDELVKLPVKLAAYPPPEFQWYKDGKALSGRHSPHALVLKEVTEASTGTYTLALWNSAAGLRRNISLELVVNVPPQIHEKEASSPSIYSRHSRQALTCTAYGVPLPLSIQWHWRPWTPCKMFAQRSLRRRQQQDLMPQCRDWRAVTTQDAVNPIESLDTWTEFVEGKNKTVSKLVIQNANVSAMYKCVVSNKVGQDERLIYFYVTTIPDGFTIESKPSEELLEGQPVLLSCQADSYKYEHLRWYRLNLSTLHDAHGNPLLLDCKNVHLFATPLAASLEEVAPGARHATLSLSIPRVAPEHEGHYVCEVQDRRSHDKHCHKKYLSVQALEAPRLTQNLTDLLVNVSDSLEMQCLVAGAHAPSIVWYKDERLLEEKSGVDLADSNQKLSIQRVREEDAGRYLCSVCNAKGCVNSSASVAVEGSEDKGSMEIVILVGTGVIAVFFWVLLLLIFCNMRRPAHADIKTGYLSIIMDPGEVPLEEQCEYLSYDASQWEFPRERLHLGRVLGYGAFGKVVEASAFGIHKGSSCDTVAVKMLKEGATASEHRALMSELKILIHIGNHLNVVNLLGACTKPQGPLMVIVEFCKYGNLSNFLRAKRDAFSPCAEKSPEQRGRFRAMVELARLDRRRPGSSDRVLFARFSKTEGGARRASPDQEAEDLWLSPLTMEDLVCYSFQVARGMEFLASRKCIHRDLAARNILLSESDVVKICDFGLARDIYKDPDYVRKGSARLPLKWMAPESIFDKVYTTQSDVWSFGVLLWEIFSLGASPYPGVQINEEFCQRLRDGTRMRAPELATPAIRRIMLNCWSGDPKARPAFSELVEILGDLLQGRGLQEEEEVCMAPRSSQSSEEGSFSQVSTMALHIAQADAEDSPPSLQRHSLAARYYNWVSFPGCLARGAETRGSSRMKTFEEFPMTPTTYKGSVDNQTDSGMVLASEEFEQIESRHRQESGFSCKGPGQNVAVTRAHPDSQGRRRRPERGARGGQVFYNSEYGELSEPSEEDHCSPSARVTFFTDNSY

[4] = target: Fibroblast growth factor receptor 1 (Homo sapiens) (UniProt P11362); test: Inhibition of FGFR1 at 10 uM
Fibroblast growth factor receptor 1 (Homo sapiens), sequence (P11362 22-822 limits assumed): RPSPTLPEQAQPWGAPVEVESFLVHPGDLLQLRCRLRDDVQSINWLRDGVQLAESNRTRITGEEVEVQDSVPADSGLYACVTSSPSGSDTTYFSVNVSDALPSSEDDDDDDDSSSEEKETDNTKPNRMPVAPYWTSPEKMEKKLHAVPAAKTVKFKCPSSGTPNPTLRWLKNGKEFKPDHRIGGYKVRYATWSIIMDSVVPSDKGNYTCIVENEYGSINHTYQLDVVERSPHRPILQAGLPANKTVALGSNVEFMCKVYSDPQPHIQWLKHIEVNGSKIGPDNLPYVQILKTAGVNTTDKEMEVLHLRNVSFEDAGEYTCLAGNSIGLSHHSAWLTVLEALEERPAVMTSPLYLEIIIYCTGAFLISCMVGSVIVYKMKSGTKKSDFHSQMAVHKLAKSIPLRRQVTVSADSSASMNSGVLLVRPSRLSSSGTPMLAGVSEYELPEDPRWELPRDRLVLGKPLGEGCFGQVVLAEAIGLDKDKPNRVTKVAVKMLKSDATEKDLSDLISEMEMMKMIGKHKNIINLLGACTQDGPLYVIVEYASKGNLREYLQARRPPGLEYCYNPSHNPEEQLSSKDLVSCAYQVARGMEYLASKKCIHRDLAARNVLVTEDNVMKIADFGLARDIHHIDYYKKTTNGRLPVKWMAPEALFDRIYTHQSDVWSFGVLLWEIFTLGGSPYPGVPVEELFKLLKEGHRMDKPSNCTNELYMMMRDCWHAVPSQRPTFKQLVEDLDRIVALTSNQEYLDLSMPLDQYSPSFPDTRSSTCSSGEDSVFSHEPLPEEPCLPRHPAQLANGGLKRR

[5] = target: Sodium-dependent dopamine transporter (Homo sapiens) (UniProt Q01959); test: Inhibition of dopamine transporter at 10 uM
Sodium-dependent dopamine transporter (Homo sapiens), sequence (Q01959 whole entry): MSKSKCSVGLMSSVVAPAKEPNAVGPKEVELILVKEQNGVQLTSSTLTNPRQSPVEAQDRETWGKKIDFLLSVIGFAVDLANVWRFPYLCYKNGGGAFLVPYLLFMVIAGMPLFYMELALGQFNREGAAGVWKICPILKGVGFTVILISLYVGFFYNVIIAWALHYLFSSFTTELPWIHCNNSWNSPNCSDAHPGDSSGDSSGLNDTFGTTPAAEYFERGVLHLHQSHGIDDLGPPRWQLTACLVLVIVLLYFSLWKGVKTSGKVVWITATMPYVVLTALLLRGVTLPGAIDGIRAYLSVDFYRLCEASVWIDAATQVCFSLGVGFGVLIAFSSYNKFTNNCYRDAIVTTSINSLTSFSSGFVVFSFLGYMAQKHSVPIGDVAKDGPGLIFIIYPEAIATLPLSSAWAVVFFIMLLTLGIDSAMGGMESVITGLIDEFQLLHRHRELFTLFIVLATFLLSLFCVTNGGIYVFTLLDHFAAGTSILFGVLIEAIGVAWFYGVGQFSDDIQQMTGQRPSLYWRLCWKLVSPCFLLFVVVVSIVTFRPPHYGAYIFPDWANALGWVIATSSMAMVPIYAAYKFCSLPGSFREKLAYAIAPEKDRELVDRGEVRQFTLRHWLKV

[6] = Inhibition of adenosine receptor at 10 uM
[7] = target: Histamine H2 receptor (Homo sapiens) (UniProt P25021); test: Inhibition of histamine H2 receptor at 10 uM
Histamine H2 receptor (Homo sapiens), sequence (P25021 whole entry): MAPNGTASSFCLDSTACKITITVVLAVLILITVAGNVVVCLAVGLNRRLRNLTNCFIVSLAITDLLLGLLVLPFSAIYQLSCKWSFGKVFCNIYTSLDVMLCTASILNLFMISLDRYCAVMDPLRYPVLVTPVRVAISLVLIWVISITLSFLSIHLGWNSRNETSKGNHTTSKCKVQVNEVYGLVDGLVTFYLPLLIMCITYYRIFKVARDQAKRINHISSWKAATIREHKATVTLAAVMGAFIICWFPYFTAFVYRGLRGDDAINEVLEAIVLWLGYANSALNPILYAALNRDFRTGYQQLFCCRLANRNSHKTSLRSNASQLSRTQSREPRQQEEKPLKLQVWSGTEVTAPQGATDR

[8] = target: Voltage-gated inwardly rectifying potassium channel KCNH2 (Homo sapiens, UniProt Q12809); test: Inhibition of human ERG; details: read-out: ED50 (the source's name)
Cytochrome P450 3A4 = Cytochrome P450 3A4 (Homo sapiens, UniProt P08684); test: Inhibition of CYP3A4; format: ADME
Cytochrome P450 3A4, sequence (P08684 whole entry): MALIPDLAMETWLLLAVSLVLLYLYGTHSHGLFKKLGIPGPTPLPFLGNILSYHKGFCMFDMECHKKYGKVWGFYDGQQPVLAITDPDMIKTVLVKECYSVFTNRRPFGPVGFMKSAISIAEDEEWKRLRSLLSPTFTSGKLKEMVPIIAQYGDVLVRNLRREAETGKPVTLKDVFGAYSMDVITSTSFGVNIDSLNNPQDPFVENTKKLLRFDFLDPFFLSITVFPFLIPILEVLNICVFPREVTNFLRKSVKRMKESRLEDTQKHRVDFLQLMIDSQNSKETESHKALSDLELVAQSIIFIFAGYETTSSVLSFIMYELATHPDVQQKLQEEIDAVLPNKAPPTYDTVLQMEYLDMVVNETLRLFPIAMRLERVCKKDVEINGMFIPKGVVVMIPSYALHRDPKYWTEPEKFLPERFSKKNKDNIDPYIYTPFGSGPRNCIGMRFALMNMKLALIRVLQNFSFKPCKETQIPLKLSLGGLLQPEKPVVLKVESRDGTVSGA

[9] = Solubility in deionized water; format: physicochemical
[10] = Drug level in po dosed CD1 mouse administered as 5% phosal solution after 1 hr; format: ADME, organism-based; details: in vivo, read-out: Drug uptake
Procedure, shortened: (§1)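 Preliminary exposure study in female CD-1 mice dosed by oral route; vehicles included 5% phosal solution. Plasma analysed for compound at 1-h and 4-h timepoints.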

[11] = Drug level in po dosed CD1 mouse administered as 5% phosal solution after 4 hrs; format: ADME, organism-based; details: in vivo, read-out: Drug uptake; procedure, shortened: as §1
[12] = Cmax in CD1 mouse at 30 mg/kg administered as 5% phosal solution after 24 hrs; format: ADME, organism-based; set-up: dose 30 mg/kg; details: in vivo
Procedure, shortened: (§2)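 Female CD-1 mice (n = 3) given 30 mg/kg orally in 5% phosal solution (dihydrochloride salt; target ca. 3 mg/mL, dosed at 10 mL/kg).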

[13] = AUC (0 to 24 hrs) in CD1 mouse at 30 mg/kg administered as 5% phosal solution; format: ADME, organism-based; set-up: time < 24 hr, dose 30 mg/kg; details: plasma; procedure, shortened: as §2

## COc1cc2c(Oc3ccc4[nH]c(C)cc4c3F)ncnc2cc1OCCCN1CCCC1 [CEDIRANIB]
HUVEC
  EC50: 12 nM

## CNS(=O)(=O)c1ccc(Nc2nnc(-c3ccc(C(N)=O)cc3)c3ccccc23)cc1
[1]
  IC50: > 10000 nM

## CC(C)(C)c1ccc(Nc2nnc(-c3ccc(C(N)=O)cc3)c3ccccc23)cc1
HUVEC
  EC50: 250 nM

## COc1ccc(Nc2nnc(-c3ccc(C(N)=O)cc3)c3ccccc23)cc1
[2]
  ED50: > 10000 nM

## NC(=O)c1ccc(-c2nnc(Nc3ccc(Oc4ccccc4)cc3)c3ccccc23)cc1
[1]
  IC50: > 10000 nM

## Clc1ccc(Nc2nnc(-c3cccc4cnccc34)c3ccccc23)cc1
[3]
  inhibition: 33%
[4]
  inhibition: 38%
[5]
  inhibition: 77%
[6]
  inhibition: 65%
[7]
  inhibition: 54%
[8]
  IC50: 3000 nM
Cytochrome P450 3A4
  Activity: Not Active
[9]
  solubility: 1000 µg/mL (≈ 2610 µM)
HUVEC
  EC50: 210 nM
[10]
  concentration at 1 h: 22.7 µM
[11]
  concentration at 4 h: 18.8 µM
[12]
  Cmax: 25.9 µM
[13]
  AUC(0-t) at 24 h: 891 µM·h
[2]
  ED50: 10 nM

## COc1cc2/c(=N/c3ccc(Br)cc3F)nc[nH]c2cc1OCC1CCN(C)CC1 [VANDETANIB]
HUVEC
  EC50: 280 nM
